In ChEMBL document CHEMBL2417357, “Synthesis and antiprotozoal activities of benzyl phenyl ether diamidine derivatives” (Eur J Med Chem, 2013):
Activity calls are given as the source filed them. The calls are words filed in the database; no cut-off is given here.

Legend:
[1] = test system: Trypanosoma brucei rhodesiense; test: Antitrypanosomal activity against Trypanosoma brucei rhodesiense STIB900 infected in NMRI mouse assessed as cured animal at 100 mg/kg, po administered for 4 days; format: functional, organism-based; set-up: dose 100 mg/kg
Summary of the method: (§1)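 Acute model in female NMRI mice infected with T. b. rhodesiense STIB900. Single daily doses given for four days, intraperitoneally or orally. Mice surviving 60 days post-infection without parasitaemia relapse counted as cured; result reported as cured/infected out of 4 mice per group, with mean survival in days.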

[2] = test system: Trypanosoma brucei rhodesiense; test: Antitrypanosomal activity against Trypanosoma brucei rhodesiense STIB900 infected in NMRI mouse assessed as cured animal at 25 mg/kg, po administered for 4 days; format: functional, organism-based; set-up: dose 25 mg/kg; summary of the method: as §1
[3] = test system: Trypanosoma brucei rhodesiense; test: Antitrypanosomal activity against Trypanosoma brucei rhodesiense STIB900 infected in NMRI mouse assessed as mean survival days at 25 mg/kg, po administered for 4 days; format: functional
Summary of the method: (§2)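 Female NMRI mice, acute infection model with T. b. rhodesiense STIB900. Compound given as a single daily dose for four days, intraperitoneally or orally. Cure means survival to 60 days post-infection without parasitaemia relapse. Mean survival recorded in days.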

[4] = test system: Trypanosoma brucei rhodesiense; test: Antitrypanosomal activity against Trypanosoma brucei rhodesiense STIB900 infected in NMRI mouse assessed as mean survival days at 100 mg/kg, po administered for 4 days; format: functional; summary of the method: as §2
L6 = test: Cytotoxicity against rat L6 cells after 72 hrs by Alamar blue assay; format: cell-based; conditions: L6, 72 h
Summary of the method: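 Rat L6 myoblast cells; cytotoxic IC50 taken as the average of duplicate determinations.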

Leishmania donovani = test: Antileishmanial activity against amastigotes of Leishmania donovani MHOM/SD/62/IS-CL2D; format: functional, organism-based
Summary of the method: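 Axenic amastigotes of L. donovani MHOM/SD/62/IS-CL2D; IC50 taken as the average of at least two determinations.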

[5] = Selectivity index, ratio of IC50 for rat L6 cells to IC50 for amastigotes of Leishmania donovani; format: toxicity, cell-based; conditions: read-out: Ratio IC50
Summary of the method: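 SI = IC50 in rat L6 myoblasts / IC50 against L. donovani MHOM/SD/62/IS-CL2D axenic amastigotes. The amastigote IC50 is the average of at least two determinations; the L6 IC50 is the average of duplicates.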

[6] = Selectivity index, ratio of IC50 for rat L6 cells to IC50 for chloroquine-resistant Plasmodium falciparum K1; format: toxicity, cell-based; conditions: read-out: Ratio IC50
Summary of the method: (§3)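 SI = IC50 in rat L6 myoblasts / IC50 against the parasite (T. b. rhodesiense STIB900 or P. falciparum K1). Each IC50 is the average of duplicate determinations.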

Plasmodium falciparum = test: Antiplasmodial activity against chloroquine-resistant Plasmodium falciparum K1; format: functional, organism-based
Summary of the method: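 Chloroquine-resistant K1 strain tested in vitro. IC50 is the average of duplicate determinations.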

[7] = Selectivity index, ratio of IC50 for rat L6 cells to IC50 for Trypanosoma brucei rhodesiense STIB900; format: toxicity, cell-based; conditions: read-out: Ratio IC50; summary of the method: as §3
[8] = test system: Trypanosoma brucei rhodesiense; test: Antitrypanosomal activity against Trypanosoma brucei rhodesiense STIB900 after 72 hrs by Alamar blue assay; format: functional, organism-based; conditions: STIB900, 72 h
[9] = test system: Trypanosoma brucei rhodesiense; test: Antitrypanosomal activity against Trypanosoma brucei rhodesiense STIB900 infected in NMRI mouse assessed as cured animal at 20 mg/kg, ip administered for 4 days; format: functional, organism-based; set-up: dose 20 mg/kg; summary of the method: as §1
[10] = test system: Trypanosoma brucei rhodesiense; test: Antitrypanosomal activity against Trypanosoma brucei rhodesiense STIB900 infected in NMRI mouse assessed as mean survival days at 20 mg/kg, ip administered for 4 days; format: functional; conditions: route intraperitoneal; summary of the method: as §2
[11] = test system: Trypanosoma brucei rhodesiense; test: Antitrypanosomal activity against Trypanosoma brucei rhodesiense STIB900 infected in NMRI mouse assessed as cured animal at 2 mg/kg, ip administered for 4 days; format: functional, organism-based; set-up: dose 2 mg/kg; summary of the method: as §2
[12] = test system: Trypanosoma brucei rhodesiense; test: Antitrypanosomal activity against Trypanosoma brucei rhodesiense STIB900 infected in NMRI mouse assessed as mean survival days at 2 mg/kg, ip administered for 4 days; format: functional; conditions: route intraperitoneal; summary of the method: as §2

| SMILES | Activity [1] | Activity [2] | MSD [3] | MSD [4] | IC50 (L6) | IC50 (Leishmania donovani) | selectivity ratio [5] | selectivity ratio [6] | IC50 (Plasmodium falciparum) | selectivity ratio [7] | IC50 [8] | Activity [9] | MSD [10] | Activity [11] | MSD [12] |
| --- | --- | --- | --- | --- | --- | --- | --- | --- | --- | --- | --- | --- | --- | --- | --- |
| Cl.Cl.N/C(=N\O)c1cccc(COc2c(Br)cc(/C(N)=N/O)cc2Br)c1 | Active | inactive | 20.75 days | >60 days | 26.8 µM | 61.1 µM | < 1 | 4 | 7.56 µM | 4 | 6.89 µM |  |  |  |  |
| N=C(N)c1cccc(COc2cccc(C(=N)N)c2)c1 |  |  |  |  | 24 µM |  |  | 198 | 0.121 µM | 248 | 0.097 µM | inactive | 19.8 days |  |  |
| N=C(N)c1ccc(OCc2cccc(C(=N)N)c2)cc1 |  |  |  |  | 5.93 µM |  |  | 168 | 0.035 µM | 250 | 0.024 µM | inactive | 25.25 days |  |  |
| Nc1nc(N)nc(Nc2ccc([As]3SCC(CO)S3)cc2)n1 (configuration not stated) [MELARSOPROL] |  |  |  |  |  |  |  |  |  | 1220 |  |  |  | Active | >60 days |
| Cl.Cl.N/C(=N\O)c1ccc(COc2ccc(/C(N)=N/O)cc2)cc1 |  |  | >31.7 days | >46.25 days | 8.28 µM | > 100 µM | < 1 | < 1 | 9.49 µM | < 1 | > 238 µM |  |  |  |  |
